The text below walks through data of ChEMBL document CHEMBL1671817, “Synthesis of cationic antimicrobial β(2,2)-amino acid derivatives with potential for oral administration” (J Med Chem, 2011).

The test system of data set [1] is Staphylococcus aureus. The experiment in a line: Antimicrobial activity against methicillin-resistant Staphylococcus aureus ATCC 33591. Format: functional. The gist of the method:
(§1)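 MIC screen run at a contract lab. Each compound, as its ditrifluoroacetate salt, tested in duplicate at 200, 100, 50, 35, 15, 10, 5, 2.5, 1 and 0.5 μg/mL. Molar values calculated from the salt form. Gentamicin used as positive control.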

Data set [2] can be described thus: Therapeutic index, ratio of EC50 for human RBC hemolytic activity to MIC for Escherichia coli ATCC 25922. The settings on record: human red blood cells (RBC), read-out: TI. In outline: (§2)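 Index taken as hemolytic EC50 divided by MIC for each strain. Hemolysis: human RBCs from heparinized blood, washed with 37 °C PBS, diluted to 10% hematocrit. Cells exposed at 1% v/v final to compound in PBS at 1–1000 μg/mL for 1 h at 37 °C with agitation. Hemoglobin read by supernatant A405 against PBS and 0.1% Triton X-100 controls. MICs in duplicate at 0.5–200 μg/mL.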

For another data set, the system named is Escherichia coli. Put plainly: Antimicrobial activity against Escherichia coli ATCC 25922. Format: functional.
Data set [3] concerns Staphylococcus aureus. Put plainly: Antimicrobial activity against Staphylococcus aureus ATCC 25923. Format: functional.
The nature of data set [4]: Therapeutic index, ratio of EC50 for human RBC hemolytic activity to MIC for methicillin-resistant Staphylococcus epidermidis ATCC 27626. The settings on record: human red blood cells (RBC), read-out: TI. The gist of the method:
as §2

Data set [5] can be described thus: Hemolytic activity against human RBC assessed as hemoglobin release after 1 hr. Format: ADME, cell-based. The settings on record: Erythrocyte. The gist of the method: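 Heparinized human blood freed of plasma by centrifugation, washed three times in 37 °C PBS, diluted to 10% hematocrit and added to compound in PBS (1–1000 μg/mL) to 1% v/v erythrocytes. PBS negative, 0.1% v/v Triton X-100 positive control.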

Data set [6] can be described thus: Therapeutic index, ratio of EC50 for human RBC hemolytic activity to MIC for methicillin-resistant Staphylococcus aureus ATCC 33591. The conditions noted are these: human red blood cells (RBC), read-out: TI. The gist of the method: as §2
For data set [7], the system named is Staphylococcus epidermidis. Put plainly: Antimicrobial activity against methicillin-resistant Staphylococcus epidermidis ATCC 27626. Format: functional. In outline:
as §1

Data set [8] is described as follows: Therapeutic index, ratio of EC50 for human RBC hemolytic activity to MIC for Staphylococcus aureus ATCC 25923. The settings on record: human red blood cells (RBC), read-out: TI. The gist of the method:
as §2

Data set [9] is described as follows: Therapeutic index, ratio of EC50 for human RBC hemolytic activity to MIC for Pseudomonas aeruginosa ATCC 27853. The settings on record: human red blood cells (RBC), read-out: TI. The gist of the method: as §2
The nature of data set [10]: Permeability of the compound across phospholipid vesicle based barrier model at pH 7.4. Format: ADME. The gist of the method:
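Passive diffusion through phospholipid vesicle-based barriers (egg lipid extract, ~82% phosphatidylcholine) on filter inserts at room temperature. Donor in phosphate buffer pH 7.4, or pH 5.5 for a poorly soluble compound; acceptor always pH 7.4. Inserts moved to fresh acceptor wells; UV 230 nm at 1, 2, 3, 3.5, 4, 4.5, 5 h; barrier resistance checked afterwards.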

The subject of a further data set is Pseudomonas aeruginosa. Put plainly: Antimicrobial activity against Pseudomonas aeruginosa ATCC 27853. Format: functional.
The test system of data set [11] is Staphylococcus aureus. The experiment in a line: Antimicrobial activity against Staphylococcus aureus assessed as cell wall mesosome structure and septum of bacteria at 117 uM after 3 hrs by transmission electron microscopy. Format: functional, organism-based.
The test system of data set [12] is Staphylococcus aureus. The experiment in a line: Antimicrobial activity against Staphylococcus aureus assessed as cell wall mesosome structure and septum of bacteria at 234 uM after 2 hrs by transmission electron microscopy. Format: functional, organism-based.

The structures appear in SMILES notation. ≈ marks a conversion by molar mass, not a printed value. Calls of active or inactive are those of the source. No cut-off for these calls is given here.

In the case of `CN1CCN(C(=O)C(CN)(Cc2ccc(C(F)(F)F)cc2)Cc2ccc(C(F)(F)F)cc2)CC1.O=C(O)C(F)(F)F.O=C(O)C(F)(F)F`, the MIC against Staphylococcus aureus [1] is 14 µM; in the data set on Escherichia coli it was 70 µM; in the data set with Staphylococcus aureus [3] it was 49 µM; in data set [7], 70 µM. Besides, the selectivity ratio in data set [2] was 7.5; in data set [4], 7.5; in data set [6] it was 38; in data set [8] it was 11. Moreover, in data set [5], the EC50 was 525 µM.
`NCCNC(=O)C(CN)(CCCc1ccccc1)CCCc1ccccc1.O=C(O)C(F)(F)F.O=C(O)C(F)(F)F`: the MIC against Staphylococcus aureus [1] is 59 µM; with Escherichia coli it was 336 µM; against Staphylococcus aureus [3], 71 µM; in data set [7], 25 µM. In addition, the selectivity ratio in data set [2] is 4.1; in data set [4], 55; in data set [6], 23; in [8], 19. Further, the EC50 in data set [5] is 1380 µM.
As for `CN(C)CCNC(=O)C(CN)(Cc1ccc2ccccc2c1)Cc1ccc2ccccc2c1.O=C(O)C(F)(F)F.O=C(O)C(F)(F)F`, the MIC is 7.5 µM against Staphylococcus aureus [1]; 23 µM in the data set on Escherichia coli; 7.5 µM in the data set with Staphylococcus aureus [3]; 300 µM in the data set on Pseudomonas aeruginosa; 7.5 µM in [7]. In addition, the selectivity ratio was 5.1 in [2]; 0.4 in [9]; 16 in data set [4]; 16 in data set [6]; 16 in data set [8]. Also, in data set [5], the EC50 turned out to be 117 µM. Besides, the permeability result in data set [10] is “permeable”.
As for `CN(C)CCNC(=O)C(CN)(CCCc1ccccc1)CCCc1ccccc1.O=C(O)C(F)(F)F.O=C(O)C(F)(F)F`, the MIC against Staphylococcus aureus [1] worked out at 56 µM; with Escherichia coli it was 160 µM; against Staphylococcus aureus [3], 56 µM; in data set [7] it was 56 µM. The selectivity ratio in data set [2] was determined as 3.2; in data set [4] it was 9.1; in data set [6], 9.1; in data set [8] it was 9.1. Moreover, the EC50 in data set [5] stood at 507 µM.
For `CN1CCN(C(=O)C(CN)(CCCc2ccccc2)CCCc2ccccc2)CC1`, the MIC (against Staphylococcus aureus [1]; against Escherichia coli; against Staphylococcus aureus [3]; in data set [7]) was 315 µM (≈ 128 µg/mL) in each case.
As to `CN(C)CCNC(=O)C(CN)(Cc1ccc(C(F)(F)F)cc1)Cc1ccc(C(F)(F)F)cc1.O=C(O)C(F)(F)F.O=C(O)C(F)(F)F`, the MIC in the data set with Staphylococcus aureus [1] was found to be 7.1 µM; against Escherichia coli, 50 µM; in the data set with Staphylococcus aureus [3], 14 µM; in data set [7], 21 µM. Further, the selectivity ratio is 9.4 in [2], 22 in data set [4], 66 in [6] and 33 in data set [8]. Further, the EC50 in [5] was 468 µM.
As to `CN1CCN(C(=O)C(CN)(Cc2ccc3ccccc3c2)Cc2ccc3ccccc3c2)CC1.O=C(O)C(F)(F)F.O=C(O)C(F)(F)F`, the MIC was 7.4 µM against Staphylococcus aureus [1], 22 µM with Escherichia coli, 15 µM against Staphylococcus aureus [3] and 15 µM in data set [7]. Moreover, the selectivity ratio in [2] came out at 14; in data set [4], 20; in [6] it was 41; in data set [8], 20. For the same compound, the EC50 in [5] was found to be 303 µM. In addition, the permeability result in data set [10] is given as “permeable”.
Consider `CN(C)CCN1CCN(C(=O)C(CN)(Cc2ccc3ccccc3c2)Cc2ccc3ccccc3c2)CC1.O=C(O)C(F)(F)F.O=C(O)C(F)(F)F`, for which the MIC in the data set with Staphylococcus aureus [1] is 3.4 µM; with Escherichia coli, 48 µM; with Staphylococcus aureus [3], 20 µM; in data set [7], 14 µM. The selectivity ratio was 8.5 in data set [2], 29 in [4], 120 in [6] and 20 in data set [8]. In data set [5], the EC50 was 409 µM. The permeability result in data set [10] is “permeable”.
For the compound `CN(C)CCN1CCN(C(=O)C(CN)(Cc2ccc(C(F)(F)F)cc2)Cc2ccc(C(F)(F)F)cc2)CC1.O=C(O)C(F)(F)F.O=C(O)C(F)(F)F`, the MIC was determined as 6.5 µM in the data set on Staphylococcus aureus [1], 129 µM in the data set on Escherichia coli, 45 µM against Staphylococcus aureus [3] and 65 µM in data set [7]. For the same compound, the selectivity ratio in [2] amounted to 8.6; in data set [4], 17; in [6], 172; in [8], 25. In addition, the EC50 in data set [5] was 1120 µM.
`NCCNC(=O)C(CN)(Cc1ccc(C(F)(F)F)cc1)Cc1ccc(C(F)(F)F)cc1.O=C(O)C(F)(F)F.O=C(O)C(F)(F)F`: the MIC amounted to 7.4 µM in the data set on Staphylococcus aureus [1], 52 µM against Escherichia coli, 15 µM in the data set with Staphylococcus aureus [3] and 15 µM in [7]. The selectivity ratio in [2] was determined as 8; in [4], 28; in [6], 57; in [8], 28. For the same compound, the EC50 in data set [5] was found to be 425 µM.
On to `CN1CCN(C(=O)C(CN)(Cc2ccc(C(C)(C)C)cc2)Cc2ccc(C(C)(C)C)cc2)CC1.O=C(O)C(F)(F)F.O=C(O)C(F)(F)F`, for which the MIC in the data set on Staphylococcus aureus [1] was 15 µM; against Escherichia coli, 15 µM; in the data set with Staphylococcus aureus [3], 15 µM; against Pseudomonas aeruginosa it was 289 µM; in data set [7] it was 7.2 µM. In addition, the selectivity ratio in data set [2] stood at 23; in data set [9], 1.2; in data set [4] it was 48; in data set [6] it was 23; in [8], 23. In addition, in [5], the EC50 was found to be 348 µM.
In the case of `NCCNC(=O)C(CN)(Cc1ccc2ccccc2c1)Cc1ccc2ccccc2c1.O=C(O)C(F)(F)F.O=C(O)C(F)(F)F`, the MIC is 7.8 µM in the data set with Staphylococcus aureus [1]; 24 µM with Escherichia coli; 3.9 µM in the data set with Staphylococcus aureus [3]; 55 µM in the data set with Pseudomonas aeruginosa; 3.9 µM in data set [7]. The selectivity ratio in [2] came to 19; in [9], 8.3; in [4], 117; in [6] it was 59; in [8], 117. Moreover, in data set [5], the EC50 stood at 457 µM. The outcome in the data set on Staphylococcus aureus [11] and with Staphylococcus aureus [12] was Active.
Consider `CN(C)CCN1CCN(C(=O)C(CN)(CCCc2ccccc2)CCCc2ccccc2)CC1`, for which the MIC in the data set with Staphylococcus aureus [1] came to 72 µM (≈ 33.5 µg/mL); against Escherichia coli, 289 µM (≈ 134 µg/mL); in the data set on Staphylococcus aureus [3], 289 µM (≈ 134 µg/mL); in data set [7], 72 µM (≈ 33.5 µg/mL).
In the case of `CN(C)CCN1CCN(C(=O)C(CN)(Cc2ccc(C(C)(C)C)cc2)Cc2ccc(C(C)(C)C)cc2)CC1.O=C(O)C(F)(F)F.O=C(O)C(F)(F)F`, the MIC came out at 13 µM with Staphylococcus aureus [1]; 13 µM against Escherichia coli; 13 µM with Staphylococcus aureus [3]; 255 µM against Pseudomonas aeruginosa; 13 µM in data set [7]. In addition, the selectivity ratio in data set [2] is 26; in data set [9], 1.3; in data set [4], 26; in data set [6], 26; in data set [8] it was 26. Also, the EC50 in [5] came to 337 µM.
Turning to `CN(C)CCNC(=O)C(CN)(Cc1ccc(C(C)(C)C)cc1)Cc1ccc(C(C)(C)C)cc1.O=C(O)C(F)(F)F.O=C(O)C(F)(F)F`, the MIC in the data set with Staphylococcus aureus [1] was determined as 7.4 µM; with Escherichia coli, 7.4 µM; against Staphylococcus aureus [3], 7.4 µM; in the data set on Pseudomonas aeruginosa, 74 µM; in data set [7], 3.7 µM. Also, the selectivity ratio came out at 37 in data set [2]; 3.7 in data set [9]; 74 in data set [4]; 37 in data set [6]; 37 in data set [8]. Besides, the EC50 in data set [5] worked out at 274 µM.
`CC(C)(C)c1ccc(CC(CN)(Cc2ccc(C(C)(C)C)cc2)C(=O)NCCN)cc1.O=C(O)C(F)(F)F.O=C(O)C(F)(F)F`: the MIC against Staphylococcus aureus [1] stood at 3.8 µM; with Escherichia coli, 7.7 µM; in the data set with Staphylococcus aureus [3], 3.8 µM; against Pseudomonas aeruginosa, 23 µM; in data set [7] it was 3.8 µM. Besides, the selectivity ratio in data set [2] is 2.3; in [9], 0.8; in data set [4], 4.7; in data set [6], 4.7; in [8] it was 4.7. Also, the EC50 in data set [5] turned out to be 18 µM.
